In ChEMBL document CHEMBL5058577, “EUbOPEN Chemogenomics Library 2 (Multiplex)” (2022):

System: U2OS
Test: Multiplex assay against U2OS
Type: toxicity, cell-based
Details: human
Outline: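 Tubulin, mitochondrial-mass and membrane-permeability phenotypes are per cents of healthy-nucleus cells. Cells were gated by CellPathfinder machine learning into Hoechst high-intensity objects or normal cells, normal cells into healthy, pyknosed or fragmented nuclei, and pyknosed cells into mitotic or apoptotic. Before that, live cells stained at seeding with Hoechst33342, BioTracker Green Microtubule Cytoskeleton Dye, MitoTracker Red and Annexin V Alexa Fluor 680 were imaged on a CQ1 microscope at 37°C and 5% CO2 after compound addition.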

[1] = 12 h, 1 µM, compound concentration 1 uM, replicate 1
[2] = 12 h, 1 µM, compound concentration 1 uM, replicate 2
[3] = 12 h, 10 µM, compound concentration 10 uM, replicate 1
[4] = 12 h, 10 µM, compound concentration 10 uM, replicate 2
[5] = 24 h, 1 µM, compound concentration 1 uM, replicate 1
[6] = 24 h, 1 µM, compound concentration 1 uM, replicate 2
[7] = 24 h, 10 µM, compound concentration 10 uM, replicate 1
[8] = 24 h, 10 µM, compound concentration 10 uM, replicate 2
[9] = 48 h, 1 µM, compound concentration 1 uM, replicate 1
[10] = 48 h, 1 µM, compound concentration 1 uM, replicate 2
[11] = 48 h, 10 µM, compound concentration 10 uM, replicate 1
[12] = 48 h, 10 µM, compound concentration 10 uM, replicate 2

## CN(C)C(=O)Cn1cc(-c2ccc(-c3nnc4ccccn34)cc2)cn1
[1]
  Population Apoptotic (%): 90%
  Population Fragmented Nuclei (%): 25%
  Population Healthy Nuclei (%): 66%
  Population Hoechst High Intensity Objects (%): 1%
  Population Membrane Permeable-Phenotype (%): 6%
  Population Mitochondria Different-Phenotype (%): 1%
  Population Mitotic Cells (%): 9%
  Population Normal (%): 98%
  Population Pyknosed Nuclei (%): 8%
  Population Tubulin-Different-Phenotype (%): 3%
  Total Cell Count: 251
[2]
  Population Fragmented Nuclei (%): 22%
  Population Healthy Nuclei (%): 68%
  Population Hoechst High Intensity Objects (%): 0%
  Population Membrane Permeable-Phenotype (%): 3%
  Population Mitochondria Different-Phenotype (%): 6%
  Population Normal (%): 99%
  Population Pyknosed Nuclei (%): 9%
  Population Tubulin-Different-Phenotype (%): 4%
  Total Cell Count: 123
[3]
  Population Apoptotic (%): 95%
  Population Fragmented Nuclei (%): 26%
  Population Healthy Nuclei (%): 65%
  Population Hoechst High Intensity Objects (%): 1%
  Population Membrane Permeable-Phenotype (%): 4%
  Population Mitochondria Different-Phenotype (%): 1%
  Population Mitotic Cells (%): 4%
  Population Normal (%): 98%
  Population Pyknosed Nuclei (%): 7%
  Population Tubulin-Different-Phenotype (%): 3%
  Total Cell Count: 298
[4]
  Population Apoptotic (%): 90%
  Population Fragmented Nuclei (%): 11%
  Population Healthy Nuclei (%): 81%
  Population Mitochondria Different-Phenotype (%): 0%
  Population Mitotic Cells (%): 10%
  Total Cell Count: 140
[5]
  Population Apoptotic (%): 94%
  Population Fragmented Nuclei (%): 22%
  Population Healthy Nuclei (%): 71%
  Population Hoechst High Intensity Objects (%): 0%
  Population Membrane Permeable-Phenotype (%): 4%
  Population Mitochondria Different-Phenotype (%): 2%
  Population Mitotic Cells (%): 5%
  Population Normal (%): 99%
  Population Pyknosed Nuclei (%): 5%
  Population Tubulin-Different-Phenotype (%): 1%
  Total Cell Count: 315
[6]
  Population Apoptotic (%): 100%
  Population Fragmented Nuclei (%): 17%
  Population Healthy Nuclei (%): 74%
  Population Membrane Permeable-Phenotype (%): 7%
  Population Mitochondria Different-Phenotype (%): 7%
  Population Mitotic Cells (%): 0%
  Population Normal (%): 100%
  Population Pyknosed Nuclei (%): 8%
  Population Tubulin-Different-Phenotype (%): 4%
  Total Cell Count: 131
[7]
  Population Apoptotic (%): 86%
  Population Fragmented Nuclei (%): 22%
  Population Healthy Nuclei (%): 66%
  Population Hoechst High Intensity Objects (%): 2%
  Population Membrane Permeable-Phenotype (%): 4%
  Population Mitochondria Different-Phenotype (%): 1%
  Population Mitotic Cells (%): 13%
  Population Normal (%): 97%
  Population Pyknosed Nuclei (%): 11%
  Population Tubulin-Different-Phenotype (%): 2%
  Total Cell Count: 333
[8]
  Population Apoptotic (%): 87%
  Population Fragmented Nuclei (%): 10%
  Population Healthy Nuclei (%): 85%
  Population Hoechst High Intensity Objects (%): 1%
  Population Membrane Permeable-Phenotype (%): 7%
  Population Mitotic Cells (%): 12%
  Population Normal (%): 98%
  Population Pyknosed Nuclei (%): 4%
  Population Tubulin-Different-Phenotype (%): 3%
  Total Cell Count: 180
[9]
  Population Apoptotic (%): 87%
  Population Fragmented Nuclei (%): 16%
  Population Healthy Nuclei (%): 75%
  Population Hoechst High Intensity Objects (%): 2%
  Population Membrane Permeable-Phenotype (%): 4%
  Population Mitochondria Different-Phenotype (%): 2%
  Population Mitotic Cells (%): 12%
  Population Normal (%): 97%
  Population Pyknosed Nuclei (%): 7%
  Population Tubulin-Different-Phenotype (%): 1%
  Total Cell Count: 426
[10]
  Population Apoptotic (%): 93%
  Population Fragmented Nuclei (%): 11%
  Population Healthy Nuclei (%): 67%
  Population Membrane Permeable-Phenotype (%): 7%
  Population Mitochondria Different-Phenotype (%): 3%
  Population Mitotic Cells (%): 6%
  Population Pyknosed Nuclei (%): 20%
  Population Tubulin-Different-Phenotype (%): 3%
  Total Cell Count: 158
[11]
  Population Apoptotic (%): 95%
  Population Fragmented Nuclei (%): 21%
  Population Healthy Nuclei (%): 67%
  Population Hoechst High Intensity Objects (%): 3%
  Population Membrane Permeable-Phenotype (%): 8%
  Population Mitochondria Different-Phenotype (%): 4%
  Population Mitotic Cells (%): 4%
  Population Normal (%): 96%
  Population Pyknosed Nuclei (%): 11%
  Population Tubulin-Different-Phenotype (%): 4%
  Total Cell Count: 418
[12]
  Population Apoptotic (%): 85%
  Population Fragmented Nuclei (%): 8%
  Population Healthy Nuclei (%): 81%
  Population Hoechst High Intensity Objects (%): 2%
  Population Membrane Permeable-Phenotype (%): 6%
  Population Mitochondria Different-Phenotype (%): 2%
  Population Mitotic Cells (%): 14%
  Population Normal (%): 97%
  Population Pyknosed Nuclei (%): 9%
  Population Tubulin-Different-Phenotype (%): 2%
  Total Cell Count: 284

## COCCn1c(C)c(C)s/c1=N\C(=O)C1C(C)(C)C1(C)C
[1]
  Population Apoptotic (%): 88%
  Population Fragmented Nuclei (%): 24%
  Population Healthy Nuclei (%): 69%
  Population Hoechst High Intensity Objects (%): 0%
  Population Membrane Permeable-Phenotype (%): 8%
  Population Mitochondria Different-Phenotype (%): 1%
  Population Mitotic Cells (%): 11%
  Population Normal (%): 99%
  Population Pyknosed Nuclei (%): 6%
  Population Tubulin-Different-Phenotype (%): 3%
  Total Cell Count: 271
[2]
  Population Apoptotic (%): 71%
  Population Fragmented Nuclei (%): 20%
  Population Healthy Nuclei (%): 74%
  Population Membrane Permeable-Phenotype (%): 11%
  Population Mitochondria Different-Phenotype (%): 3%
  Population Mitotic Cells (%): 28%
  Population Normal (%): 100%
  Population Pyknosed Nuclei (%): 5%
  Population Tubulin-Different-Phenotype (%): 5%
  Total Cell Count: 135
[3]
  Population Apoptotic (%): 73%
  Population Fragmented Nuclei (%): 33%
  Population Healthy Nuclei (%): 52%
  Population Hoechst High Intensity Objects (%): 2%
  Population Membrane Permeable-Phenotype (%): 10%
  Population Mitochondria Different-Phenotype (%): 4%
  Population Mitotic Cells (%): 26%
  Population Normal (%): 97%
  Population Pyknosed Nuclei (%): 13%
  Population Tubulin-Different-Phenotype (%): 5%
  Total Cell Count: 220
[4]
  Population Apoptotic (%): 80%
  Population Fragmented Nuclei (%): 20%
  Population Healthy Nuclei (%): 68%
  Population Hoechst High Intensity Objects (%): 0%
  Population Membrane Permeable-Phenotype (%): 9%
  Population Mitochondria Different-Phenotype (%): 3%
  Population Mitotic Cells (%): 20%
  Population Normal (%): 100%
  Population Pyknosed Nuclei (%): 11%
  Population Tubulin-Different-Phenotype (%): 4%
  Total Cell Count: 135
[5]
  Population Apoptotic (%): 89%
  Population Fragmented Nuclei (%): 18%
  Population Healthy Nuclei (%): 75%
  Population Hoechst High Intensity Objects (%): 0%
  Population Membrane Permeable-Phenotype (%): 5%
  Population Mitochondria Different-Phenotype (%): 3%
  Population Mitotic Cells (%): 10%
  Population Normal (%): 99%
  Population Pyknosed Nuclei (%): 6%
  Population Tubulin-Different-Phenotype (%): 2%
  Total Cell Count: 314
[6]
  Population Apoptotic (%): 83%
  Population Healthy Nuclei (%): 77%
  Population Membrane Permeable-Phenotype (%): 9%
  Population Mitotic Cells (%): 16%
  Population Pyknosed Nuclei (%): 3%
  Population Tubulin-Different-Phenotype (%): 4%
  Total Cell Count: 157
[7]
  Population Apoptotic (%): 80%
  Population Fragmented Nuclei (%): 28%
  Population Healthy Nuclei (%): 58%
  Population Hoechst High Intensity Objects (%): 1%
  Population Membrane Permeable-Phenotype (%): 8%
  Population Mitochondria Different-Phenotype (%): 8%
  Population Mitotic Cells (%): 19%
  Population Normal (%): 98%
  Population Pyknosed Nuclei (%): 12%
  Population Tubulin-Different-Phenotype (%): 2%
  Total Cell Count: 257
[8]
  Population Apoptotic (%): 88%
  Population Fragmented Nuclei (%): 21%
  Population Healthy Nuclei (%): 66%
  Population Membrane Permeable-Phenotype (%): 10%
  Population Mitochondria Different-Phenotype (%): 1%
  Population Mitotic Cells (%): 11%
  Population Tubulin-Different-Phenotype (%): 9%
  Total Cell Count: 141
[9]
  Population Apoptotic (%): 94%
  Population Fragmented Nuclei (%): 12%
  Population Healthy Nuclei (%): 79%
  Population Hoechst High Intensity Objects (%): 1%
  Population Membrane Permeable-Phenotype (%): 5%
  Population Mitochondria Different-Phenotype (%): 2%
  Population Mitotic Cells (%): 5%
  Population Normal (%): 98%
  Population Pyknosed Nuclei (%): 8%
  Population Tubulin-Different-Phenotype (%): 4%
  Total Cell Count: 459
[10]
  Population Apoptotic (%): 100%
  Population Fragmented Nuclei (%): 15%
  Population Membrane Permeable-Phenotype (%): 9%
  Population Mitochondria Different-Phenotype (%): 1%
  Population Mitotic Cells (%): 0%
  Population Pyknosed Nuclei (%): 4%
  Population Tubulin-Different-Phenotype (%): 5%
  Total Cell Count: 218
[11]
  Population Apoptotic (%): 81%
  Population Fragmented Nuclei (%): 22%
  Population Healthy Nuclei (%): 62%
  Population Hoechst High Intensity Objects (%): 2%
  Population Membrane Permeable-Phenotype (%): 11%
  Population Mitochondria Different-Phenotype (%): 4%
  Population Mitotic Cells (%): 18%
  Population Normal (%): 97%
  Population Pyknosed Nuclei (%): 14%
  Population Tubulin-Different-Phenotype (%): 5%
  Total Cell Count: 305
[12]
  Population Apoptotic (%): 96%
  Population Fragmented Nuclei (%): 15%
  Population Healthy Nuclei (%): 71%
  Population Hoechst High Intensity Objects (%): 1%
  Population Membrane Permeable-Phenotype (%): 4%
  Population Mitotic Cells (%): 4%
  Population Normal (%): 98%
  Population Pyknosed Nuclei (%): 12%
  Population Tubulin-Different-Phenotype (%): 2%
  Total Cell Count: 206
